{
  "source": "ChEMBL document CHEMBL1154907",
  "about": "“Synthesis and preclinical evaluations of 2-(2-fluorophenyl)-6,7-methylenedioxyquinolin-4-one monosodium phosphate (CHM-1-P-Na) as a potent antitumor agent” (J Med Chem, 2010)",
  "key": {"[1]": {"experiment": "Growth inhibition of human MKN1 cells by SRB assay", "type": "functional, MKN-1", "outline": "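Human cancer cell panel; five concentrations from 10^-4 to 10^-8 M; growth measured by sulforhodamine B colorimetric method; GI50, TGI and LC50 derived from computer-analysed dose-response curves.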"}, "[2]": {"experiment": "Mean residence time in CD1 mouse at 10 mg/kg, ip", "type": "ADME, organism-based", "set-up": "dose 10 mg/kg, route intraperitoneal", "details": "in vivo", "outline": "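Male CD-1 (Crl.) mice, 22-24 g, single 10 mg/kg ip bolus of parent drug in cremophor/DMSO/saline (20/5/75, v/v; 2 mg/mL, 5 mL/kg). Blood sampled at 0, 5, 15, 30 min, 1, 1.5, 2, 4, 6, 9, 24, 27 h, three mice per time point. Plasma extracted with acetonitrile, analysed by LC-MS/MS. Parameters calculated from mean plasma concentrations.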"}, "[3]": {"molecular_target": "Mitogen-activated protein kinase 10 (Homo sapiens) (UniProt P53779)", "sequence (P53779 whole entry)": "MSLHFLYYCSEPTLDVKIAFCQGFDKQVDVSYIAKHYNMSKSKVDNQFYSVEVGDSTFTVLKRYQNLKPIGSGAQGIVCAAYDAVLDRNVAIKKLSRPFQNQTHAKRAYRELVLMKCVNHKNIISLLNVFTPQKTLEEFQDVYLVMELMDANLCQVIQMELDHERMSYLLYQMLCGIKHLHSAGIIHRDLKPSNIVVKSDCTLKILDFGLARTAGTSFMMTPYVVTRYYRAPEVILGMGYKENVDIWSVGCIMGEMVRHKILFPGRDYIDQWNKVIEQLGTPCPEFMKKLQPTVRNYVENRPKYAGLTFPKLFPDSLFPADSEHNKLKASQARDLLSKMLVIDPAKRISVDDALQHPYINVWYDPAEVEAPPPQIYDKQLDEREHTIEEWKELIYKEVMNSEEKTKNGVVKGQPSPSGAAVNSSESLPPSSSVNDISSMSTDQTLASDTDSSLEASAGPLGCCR", "experiment": "Inhibition of human JNK3 at 10 uM by enzyme assay", "outline": "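Commercial spectrum screen of enzyme assays under standard protocols; percent inhibition tested at 10 μM; IC50 determined for targets showing significant inhibition at that concentration; SEM given where multiple independent determinations.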"}, "[4]": {"tested_on": "SK-OV-3", "experiment": "Induction of mitotic arrest in human SKOV3 cells assessed as increase in securin expression at 10 uM after 24 hrs by Western blot", "type": "functional, cell-based", "outline": "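SKOV-3 cells in DMEM/F-12 with 10% fetal calf serum, treated with 10 μM or vehicle (DMSO). Lysates, 50 μg protein, resolved by SDS-PAGE, transferred to PVDF, probed for cyclin B1 or securin with β-actin loading control; ECL detection, bands quantified by phosphorimaging; at least three separate experiments.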"}},
  "note": "Active and inactive are the calls of the source. No cut-off for these calls is given here.",
  "data": [
    {"compound": "O=c1cc(-c2ccccc2F)[nH]c2cc3c(cc12)OCO3", "values": [
      {"measurement": "GI50", "setting": "[1]; MKN-1", "result": 0.0776, "unit": "µM"},
      {"measurement": "CC50", "setting": "[1]; MKN-1, read-out: pLC50 (converted)", "result": "> 100", "unit": "µM"},
      {"measurement": "TGI", "setting": "[1]; MKN-1, read-out: pTGI", "result": "> 100", "unit": "µM"},
      {"measurement": "MRT", "setting": "[2]", "result": 7.3, "unit": "h"},
      {"measurement": "inhibition", "setting": "[3]", "result": 55, "unit": "%"},
      {"measurement": "Activity", "setting": "[4]", "result": "Active"}
    ]}
  ]
}
